Source: PubChem
FID counter: displaces DNA intercalator in HCV helicase counter-screen; AID 1845; 0.17% of 290,000 active; inhibition, % at 7.9 µM; DNA fluorescent intercalator displacement, fluorescence; in the data active means inhibition above about 37%;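 further: 0% = vehicle and 100% = reference compound; higher means more ethidium bromide displaced from hairpin DNA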
SR-BI HDL uptake: blocks mouse SR-BI lipid uptake from DiI-HDL. Q61009. ldlA[mSR-BI] CHO cells, DiI-HDL uptake fluorescence, 3 h. inhibition, % at 12.5 µM. 0.96% of 320,000 active. AID 488896;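 active means mean replicate inhibition of at least 70% and a set share of replicates each scoring 70 or more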;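 further: 0% = median of neutral control wells and 100% = median of positive control wells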
TMEM16A act: mouse TMEM16A channel activation, primary screen | B-score at 10 µM | 0.3% of 340,000 active | HEK293 TMEM16A/YFP-H148Q/I152L, iodide quench fluorescence; stronger effect = lower value | AID 623877 | Q8BHY3;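 active means fluorescence-ratio B-score plate-corrected deviation score at least 3 library SD below zero, with starting fluorescence score within 5 deviations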;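 further: channel opened by trigger with iodide after compound preincubation; score built on the fluorescence ratio of max minus min over baseline; more negative score means more quench and so TMEM16A activation or potentiation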
Target sequence (Q8BHY3 whole entry, looked up): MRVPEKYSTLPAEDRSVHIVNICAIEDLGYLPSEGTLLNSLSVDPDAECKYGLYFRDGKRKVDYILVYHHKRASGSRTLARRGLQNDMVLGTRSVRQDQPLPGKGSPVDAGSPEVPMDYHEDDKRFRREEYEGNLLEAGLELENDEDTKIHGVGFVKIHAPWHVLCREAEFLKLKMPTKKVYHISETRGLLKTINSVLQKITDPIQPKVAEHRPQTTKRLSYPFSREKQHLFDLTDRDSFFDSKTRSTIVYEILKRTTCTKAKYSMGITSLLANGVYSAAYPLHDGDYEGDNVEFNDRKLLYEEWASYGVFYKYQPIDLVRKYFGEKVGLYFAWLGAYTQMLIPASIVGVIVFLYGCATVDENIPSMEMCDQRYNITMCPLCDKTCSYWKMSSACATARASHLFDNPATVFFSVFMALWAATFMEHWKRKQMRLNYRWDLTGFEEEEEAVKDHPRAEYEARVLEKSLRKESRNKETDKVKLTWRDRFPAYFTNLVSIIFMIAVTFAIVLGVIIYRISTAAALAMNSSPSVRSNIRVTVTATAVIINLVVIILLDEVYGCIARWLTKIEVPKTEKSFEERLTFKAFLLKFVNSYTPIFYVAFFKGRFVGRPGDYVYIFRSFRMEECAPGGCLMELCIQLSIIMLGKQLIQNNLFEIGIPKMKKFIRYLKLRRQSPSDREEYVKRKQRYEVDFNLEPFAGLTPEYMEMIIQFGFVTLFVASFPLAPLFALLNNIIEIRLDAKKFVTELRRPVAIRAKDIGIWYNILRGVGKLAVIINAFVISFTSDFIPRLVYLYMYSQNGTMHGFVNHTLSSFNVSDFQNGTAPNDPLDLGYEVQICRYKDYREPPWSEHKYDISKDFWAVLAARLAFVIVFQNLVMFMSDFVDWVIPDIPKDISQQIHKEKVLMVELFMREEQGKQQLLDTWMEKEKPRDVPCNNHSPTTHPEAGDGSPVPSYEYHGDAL
Kir21 inh: blocks the mouse Kir2.1 inward-rectifier potassium channel; AID 1672; HEK293-Kir2.1, FluxOR thallium flux fluorescence; stronger effect = lower value; 0.85% of 310,000 active; B-score at 10 µM;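 active means fluorescence ratio B-score at or below minus 3 SD of library scores, with starting-brightness B-score within 2 SD, cut at about -4.2 in these data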;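 further: channel flux triggered by added potassium and thallium sulfate stimulus; B-score of peak minus minimum fluorescence over baseline after thallium stimulus; more negative B-score means stronger Kir2.1 block with less thallium influx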
SR-BI DiI-HDL act: SR-BI HDL lipid transfer activation; CHO ldlA[mSR-BI] cells, DiI-HDL uptake fluorescence, 3 h; 100 = double the neutral-control signal; activation, % at 12.5 µM; 0.096% of 320,000 active;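 active means mean replicate activation of at least 60% and every replicate at or above 60%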;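 further: 0% = median plate neutral-control signal and 100% = twice that signal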
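material = CHO ldlA[mSR-BI] cells | medium = Ham's F12 with 0.5% BSA, HEPES 25 mM, pH 7.4 | reagent = fluorescent DiI-HDL, 10 µg/mL final | compound dosing = single-point compound dose | incubation = 3 h, 37 °C | measured by = bottom-read fluorescence, 550/595 nm | measure = HDL uptake via cellular fluorescence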
ANO1 block: blocks the mouse calcium-activated chloride channel TMEM16A; Q8BHY3; HEK293 TMEM16A/YFP iodide influx fluorescence, ionomycin; normalized B-score (activity score, 25-100; higher = stronger inhibition) at 10 µM; 1.2% of 310,000 active;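 active means ratio plate-corrected score three or more library SD toward inhibition, starting fluorescence score within five deviations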;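 further: score derived from kinetic fluorescence span divided by baseline fluorescence per well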
TMEM16A reconf: re-confirmation of mouse TMEM16A chloride channel inhibitors; 39% of 2,300 active; shares compounds with ANO1 block; AID 652189; inhibition, % at 10 µM; HEK293 TMEM16A/YFP-H148Q, iodide quench fluorescence; ionomycin added to raise cell calcium;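 active means mean duplicate percent inhibition, scaled so buffer wells are 0 and the reference blocker 100, over three buffer SD above buffer mean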
TMEM16A Ca cntr: calcium mobilization counter-screen hit for TMEM16A inhibitor series; calcium response (% of ionomycin), % at 10 µM; shares compounds with ANO1 block; TMEM16A/YFP HEK293, Fluo4 calcium mobilization; 2% of 2,300 active; AID 652231;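 active means duplicate-averaged calcium signal over 20% of the ionomycin maximum, relative to buffer baseline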;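 further: each well's signal is peak minus trough fluorescence divided by its pre-addition baseline; 0% = buffer wells and 100% = ionomycin wells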
YFP-HEK293 quench: counter-screen for TMEM16A inhibitors: effect in parental YFP-HEK293 cells; shares compounds with ANO1 block; AID 652233; YFP ratio F(max-min)/F0 at 10 µM; iodide YFP quench, ionomycin; 2,300 tested, under 10 active;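 active means yellow fluorescent protein signal ratio exceeding the buffer control mean by over 5 SD of those controls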;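 further: ratio is mean of duplicate wells from kinetic YFP trace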
ClC-1 inh: rat ClC-1 inhibition, TMEM16A specificity screen | 2,300 tested, under 10 active | AID 652236 | shares compounds with ANO1 block | ratio percent, % at 10 µM | CHO ClC-1-YFP, iodide influx fluorescence quench; iodide control reads 0, buffer control 100;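 active means duplicate-mean ratio percent above the mean of iodide-only control wells, which defines zero, plus 5 of their SD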;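 further: higher percent means stronger block of ClC-1 iodide influx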
Active calls of the source: *; i = inactive; . = no result shown. In the library only some 3% were active in any assay of this set; here they are far more common.

SMILES	FID counter	SR-BI HDL uptake	TMEM16A act	Kir21 inh	SR-BI DiI-HDL act	ANO1 block	TMEM16A reconf	TMEM16A Ca cntr	YFP-HEK293 quench	ClC-1 inh
COc1ccc(N2CC(O)=C(c3n(C)c4ccccc4[n+]3C)C2=N)cc1	4	0	i	0.1	0	25*	i	i	-1.1	-4
Cc1ccc(NC(NC(=O)c2cccs2)C(Cl)(Cl)Cl)cc1C (stereo unspecified)	0	12	i	0.73	-12	100*	28%*	i	-1.2	-10
COc1ccccc1-c1nc(C#N)c(N2CCC(Cc3ccccc3)CC2)o1	-21	-5	i	-2.1	5	100*	i	i	-1.1	-15
N#CC1=C(N)NC(SCC(=O)Nc2ccccc2)=C(C#N)C12CCCCC2	-2	3	i	2	-3	i	.	.	.	.
COc1cccc(OC)c1OCCCc1c(C)n[nH]c1C	-16	12	i	0.02	-12	i	.	.	.	.
CCc1ccc(C(=O)/C=C/c2ccc([N+](=O)[O-])o2)cc1	-27	13	i	1.4	-13	i	.	.	.	.
N#CC(C#N)=c1ccc2c(c1)N1C3=C(CCCC3)CC3CCCCC31N=2 (stereo unspecified)	5	53	i	1.1	-53	25*	i	i	-0.85	-1
Cc1ccc2nc(SCC(=O)N3CCCCC3)nc(=O)n2c1	.	-9	i	-0.17	9	i	.	.	.	.
O=c1cc(C(F)(F)F)[nH]c2c(OC(F)(F)F)cccc12	3	9	i	-0.07	-9	100*	28%*	i	-1.1	-16
COC(=O)Nc1ccc2c(c1)N(C(=O)CCN1CCN3CCCC3C1)c1ccccc1CC2 (stereo unspecified)	8	-19	i	-0.72	19	i	.	.	.	.
CNC(=S)N/N=C/c1cc(Br)cc(Br)c1O	-1	3	i	2.4	-3	i	.	.	.	.
Cc1cc(C)cc(NC(=O)C2CCN(S(=O)(=O)c3ccc4[nH]c(=O)ccc4c3)CC2)c1	-31	6	i	2.8	-6	i	.	.	.	.
O=C(O)c1ccccc1N/N=C/C1=C(N2CCOCC2)C(=C\c2ccccc2)/CC1	-21	24	i	0.1	-24	i	.	.	.	.
OCCNc1c2ccccc2nc2c(F)c(F)c(F)c(F)c12	-4	13	i	-0.94	-13	i	i	i	-1.3	2
O=C(c1noc2c1CSc1ccccc1-2)N1CCN(c2ccc(Cl)cc2)CC1	0	-6	i	0.16	6	25*	i	i	-1.2	-5
O=C(CN1C(=O)S/C(=C\C=C\c2ccccc2)C1=O)N1CCOCC1	-20	.	i	-2.1	.	i	.	.	.	.
O=C1CN(C(=O)c2ccc(Cl)c([N+](=O)[O-])c2)c2ccccc2N1	-3	19	i	-0.2	-19	i	.	.	.	.
N#CC1(Cc2ccccc2)c2ccccc2C=CN1C(=O)c1ccccc1 (stereo unspecified)	-9	.	i	0.72	.	100*	i	i	-1.2	-12
COc1ccc(CNC(=O)C(C)OC(=O)CO/N=C(\C)c2ccc3c(c2)OCO3)cc1 (stereo unspecified)	.	9	i	-6	-9	i	.	.	.	.
O=S(=O)(NCC(c1ccco1)N1CCc2ccccc2C1)c1ccc(Br)cc1 (stereo unspecified)	.	-20	i	0.02	20	25*	i	i	-0.82	-5
O=C(CSc1nc2ccccc2c(=O)n1-c1ccccc1)N/N=C/C=C/c1ccccc1[N+](=O)[O-]	-8	28	i	-0.25	-28	i	.	.	.	.
CCCC(=O)Nc1c2c(nn1-c1ccc(C)cc1)CS(=O)(=O)C2	-2	-15	i	-0.48	15	100*	i	i	-1	-10
Cn1c(C(=O)N2CCCC(C(=O)NCc3cccs3)C2)cc2sccc21 (stereo unspecified)	-23	41	i	2	-41	i	.	.	.	.
COc1ccccc1N1CCN(C(=O)c2sc3nc(-c4ccc(F)cc4)cn3c2C)CC1	-40	58	i	0.62	-58	25*	i	i	-0.92	-7
O=C(C1COc2ccccc2O1)N1CCN(Cc2ccc3c(c2)OCO3)CC1 (stereo unspecified)	-20	27	i	-0.45	-27	25*	i	i	-0.95	-6
SMILES	FID counter	SR-BI HDL uptake	TMEM16A act	Kir21 inh	SR-BI DiI-HDL act	ANO1 block	TMEM16A reconf	TMEM16A Ca cntr	YFP-HEK293 quench	ClC-1 inh
Cn1cccc1/C=C1\SC(=Nc2ccccc2)NC1=O	-12	17	i	0.63	-17	i	.	.	.	.
CCOc1ccc(Br)cc1S(=O)(=O)N1CC(C)OC(C)C1 (stereo unspecified)	-8	36	i	-2.6	-36	100*	i	i	-1.1	-10
CN(CC(=O)Nc1ccc(F)cc1)C(=O)CNC(=O)C1CCCCC1	.	4	i	.	-4	.	.	.	.	.
CCCN(CCC)c1nc(NC2CCN(C(=O)OCC)CC2)nc(OC)n1	-31	19	i	-1.3	-19	25*	i	i	-1.1	-9
CC1=CC(C)(C)N(S(=O)(=O)c2ccc(C)cc2)c2cc(C)ccc21	-8	0	i	-0.79	0	25*	i	i	-1.2	-10
COc1cccc(-c2cc(C(F)(F)F)n3nc(C(=O)N4CCCCC4c4cccnc4)cc3n2)c1 (stereo unspecified)	-6	77*	i	-0.74	-77	25*	i	i	-1.1	-12
COc1cc(/C=N/N=C2/C(=O)Nc3ccccc32)ccc1O	-2	-7	i	0.45	7	i	.	.	.	.
Cc1cccc(NC(=O)C2C(c3ccccc3)C2(Cl)Cl)c1 (stereo unspecified)	-2	18	i	0.57	-18	100*	i	i	-0.91	-10
CCOC(=O)C1CCN(S(=O)(=O)c2ccc3[nH]c(=O)ccc3c2)CC1	-5	-18	i	0.3	18	i	.	.	.	.
CC(C)Cc1ccc(CN2CCCC(NC(=O)c3ccnn3C)C2)cc1 (stereo unspecified)	2	-10	i	0.33	10	25*	i	i	-1.2	-8
CCc1nc(Nc2ccc3c(c2)OCCO3)c2oc3ccccc3c2n1	-11	41	i	-1.2	-41	i	.	.	.	.
Cc1c(Cl)cccc1NC(=S)N1CCN(Cc2ccc3c(c2)OCO3)CC1	-3	-6	i	-0.7	6	i	.	.	.	.
CN(C)CCCN(C(=O)CCc1ccccc1)c1nc2ccc(Cl)cc2s1	14	10	i	0.13	-10	i	.	.	.	.
